# Screens (PubChem)
# In the library only some 0.79% were active in any assay of this set; here they are far more common.
# bIAP inh = bovine intestinal alkaline phosphatase inhibitors, primary screen, selectivity assay for TNAP inhibitor project, biochemical, bovine IAP, CDP-star luminescence | alkaline phosphatase, intestinal [Bos taurus] | purified bovine IAP, 30 min | inhibition, % at 20 µM | 190,000 tested, under 10 active | AID 1019, 2008;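 active = over 50% inhibition of intestinal alkaline phosphatase at 20 µM in the single-dose screen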
#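 System: Purified bovine intestinal alkaline phosphatase (IAP) enzyme | Input: IAP diluted 1/65,000,000 in the well | Also added: CDP-star chemiluminescent phosphatase substrate, 30 µM final | Dosing: 20 µM single dose | Times: Enzyme reaction for 30 min at room temperature | Detection: Luminescence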
# hIAP act = human IAP activators, primary screen, biochemical, luminescence, uHTS; purified human IAP, CDP-Star luminescence, 30 min; hits give high values; 1 = vehicle-only enzyme, 0 = enzyme-free background; Intestinal-type alkaline phosphatase (Homo sapiens), P09923; 0.16% of 330,000 active; activation factor at 10 µM; AID 2524, 2010;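 active = activation factor of the enzyme at least 2-fold when tested at 20 µM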
# Target sequence (P09923 whole entry, looked up): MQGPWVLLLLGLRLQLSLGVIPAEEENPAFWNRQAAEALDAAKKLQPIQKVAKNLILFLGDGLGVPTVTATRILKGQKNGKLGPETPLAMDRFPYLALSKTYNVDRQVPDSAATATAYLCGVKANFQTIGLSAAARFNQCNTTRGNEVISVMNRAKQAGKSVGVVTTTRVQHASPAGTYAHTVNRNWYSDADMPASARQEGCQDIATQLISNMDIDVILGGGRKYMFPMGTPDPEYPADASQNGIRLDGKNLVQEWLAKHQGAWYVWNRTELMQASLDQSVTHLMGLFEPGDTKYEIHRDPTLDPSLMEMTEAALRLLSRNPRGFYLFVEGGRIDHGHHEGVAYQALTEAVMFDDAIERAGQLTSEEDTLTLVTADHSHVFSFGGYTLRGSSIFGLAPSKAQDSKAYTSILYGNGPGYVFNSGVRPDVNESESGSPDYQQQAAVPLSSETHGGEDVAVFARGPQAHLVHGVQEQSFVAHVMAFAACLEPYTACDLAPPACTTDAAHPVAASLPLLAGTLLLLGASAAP
# mIAP activ = activators of mouse IAP, primary screen, biochemical, luminescence, uHTS | intestinal alkaline phosphatase [Mus musculus] | muIAP, CDP-Star luminescence, 30 min; hits give high values; 1 = vehicle-only enzyme signal, 0 = enzyme-free wells | activation factor at 10 µM | 0.24% of 330,000 active;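 active = activation factor of at least 2 at 20 µM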
#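 Assay system: mouse IAP enzyme; reagent: chemiluminescent substrate CDP-Star; dosing: test compounds delivered from DMSO solution; schedule: 30 min at room temperature; measured by: luminescence from enzymatic CDP-Star hydrolysis; controls: DMSO-only wells and no-enzyme negative control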
# hIAP block = human IAP inhibitors, primary screen, biochemical, luminescence, uHTS; purified IAP, CDP-Star luminescence, 30 min; inhibition, % at 10 µM; 0.12% of 330,000 active; Intestinal-type alkaline phosphatase (Homo sapiens), P09923;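 active = inhibition reaching a set limit with compound at 10 µM in the primary screen, cut at about 35% in these data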;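 also: plate controls were DMSO wells with enzyme for no effect and no-enzyme buffer wells for full effect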
# bIAP act = bovine intestinal alkaline phosphatase activators, primary screen, biochemical, bovine IAP, CDP-star luminescence; purified bovine IAP, 30 min; hits give high values; fold of DMSO-control signal, blank-subtracted; 0.17% of 200,000 active; AID 1016, 2008; activation factor at 20 µM; alkaline phosphatase, intestinal [Bos taurus];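 active = activation factor of 2 or more at 20 µM, a signal rise over negative controls twice the positive control's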
# mIAP inh = inhibitors of mouse IAP, primary screen, biochemical, luminescence, uHTS. intestinal alkaline phosphatase [Mus musculus]. purified mouse IAP, CDP-Star luminescence, 30 min. inhibition, % at 10 µM. 0.2% of 330,000 active;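 active = inhibition of at least 40% at 10 µM in the primary screen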;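 also: plate controls were DMSO with enzyme for no effect and no enzyme wells for full effect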
# hIAP act confirm = human IAP activators, confirmation, biochemical, luminescence, single concentration, uHTS hits; activation (%Activity, negative = activation), % at 8.3 µM; purified IAP, CDP-Star luminescence, 30 min; hits give low values; shares compounds with hIAP act; 10% of 880 active; AID 434926, 2010;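 active = at least twofold enzyme activation in any of six single-dose repeats, which the averaged readout prints as negative percent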
# Starred values were filed as active, the others as inactive; i = inactive; x = no result given; + = active, no number.
SMILES,bIAP inh,hIAP act,mIAP activ,hIAP block,bIAP act,mIAP inh,hIAP act confirm
CCOC(=O)/C(=N\Nc1cc(Cl)ccc1Cl)N1CCOCC1,1,0.99,1.1,1,1,-6,x
CC(=O)Nc1ccc(NC(=O)CN(c2ccc(C(C)C)cc2)S(=O)(=O)c2ccccc2)cc1,-11,1.3,1.1,-30,1.1,-6,x
CCOc1ccc2oc(C(=O)NNC(=O)c3ccccc3O)c(C)c2c1,x,2.4*,0.78,-137,x,22,-37
CN1CCc2c1nc1ccccc1c2N (tested in a mixture with another compound),x,0.61,1,38*,x,-1,1
CC(C(=O)N1CCCC1)N1CCN(S(=O)(=O)c2ccc(C(C)(C)C)cc2)CC1 (stereo not given),x,1,1.1,-1,x,-12,x
O=C(COC(=O)c1cccc(Br)c1)NCC1CCCO1 (stereo not given),x,0.94,0.93,6,x,7,x
O=C(COC(=O)CNS(=O)(=O)c1cccc(F)c1)NCCc1ccccc1,x,1,0.99,-2,x,1,x
NC(=O)c1c(NC(=O)c2ccc(F)cc2)sc2c1CCC2,x,0.63,0.89,37*,x,11,+
COc1ccccc1NC(=O)NNC(=O)c1cc2ccccc2cc1O,x,2*,0.89,-101,x,11,-55
O=C1c2ccccc2C(=O)N1Cc1ccc2c(c1)OCO2,8,2*,1.1,-100,0.9,-5,-26
NC(=S)N/N=C/c1cccc(O)c1O,-28,2.2*,1,-115,1.3,-2,5
Cc1cnc(C(=O)NNC(=O)c2ccc(Br)cc2)cn1,x,2.2*,0.86,-122,x,14,-38
COc1cccc(C(=O)NCC(=O)NNc2ncnc(N)c2[N+](=O)[O-])c1,-26,2.7*,0.83,-171,1.3,17,8
Cc1occc1C(=O)NNC(=S)Nc1cccc([N+](=O)[O-])c1,-23,2.1*,0.91,-111,1.2,9,-7
Cn1cc(CNCc2cnc3ccccn23)c(-c2ccc(Oc3ccccc3)cc2)n1,-17,2.7*,0.99,-169,1.2,1,2
CC(C)CCNC(=O)Nc1ccc2c(c1)N(C)C(=O)CS2,21,1.1,1.7,-13,0.8,-72,x
Cc1ccc(C)c(OCc2cc(C(=O)N3CC[C@H](O)C3)no2)c1,x,1,0.92,-5,x,8,x
Cc1cc(-n2c(SCC(=O)Nc3ccc(F)c(F)c3)nc3n[nH]c(C)c3c2=N)ccc1Cl,x,2.1*,1.1,-107,x,-14,-40
COc1ccc(OC)c(NC(=O)c2cc(-c3cc(C)c(C)cc3O)n[nH]2)c1,x,2.2*,1,-117,x,-1,6
CC(=O)c1ccc(N2CCN(CC(=O)N(C3CC3)C3CCS(=O)(=O)C3)CC2)c(F)c1 (stereo not given),x,0.83,1,16,x,-2,x
CCN(CC)CCOC(=O)c1cccc2c1-c1ccccc1C2O (stereo not given),x,1.1,1.1,-11,x,-8,x
Cc1ccc(-n2ncc3c(NNC(=O)c4ccco4)ncnc32)cc1C,x,2.5*,0.94,-148,x,6,41
NC(=O)c1ccc(NC(=O)C2CCCC2)cc1,x,2.6*,1.1,-158,x,-8,-40*
CC(=O)NNC(=S)Nc1cc(S(=O)(=O)N(C)C)ccc1C,2,1.8,0.94,-82,1,6,x
CCOc1ccc(OCC)c(NC(=O)Nc2ccc3c(c2)N(C)C(=O)CS3)c1,-45,0.91,2.4*,9,1.5,-138,x
SMILES,bIAP inh,hIAP act,mIAP activ,hIAP block,bIAP act,mIAP inh,hIAP act confirm
O=C(CN1CCCCCC1)Nc1ccccc1Oc1ccccc1,21,1.1,1,-11,0.8,-4,x
Cc1ccccc1-c1nnc(NC(=O)c2cc3ccccc3oc2=O)s1,12,x,x,x,0.9,x,x
O=C(CNCc1cccc2ccccc12)Nc1ccccc1[N+](=O)[O-],18,0.81,0.98,19,0.8,2,x
CC(/C=N/NC(=O)CCn1nnc2ccccc21)=C\c1ccccc1,-52,0.65,0.97,35*,1.5,3,-89*
Nc1ccccc1-c1nnc(-c2ccc(-c3ccccc3)cc2)o1,27,2*,1.1,-100,0.7,-9,-46
CCOC(=O)/C(=N\Nc1ccc(OC)cc1)c1csc(Nc2ccccc2)n1,23,0.61,0.9,39*,0.8,10,-2
O=C(NC(=S)NCc1ccccc1)c1cccs1,x,0.6,0.99,40*,x,1,13
O=C(O)c1cccc(CSc2n[nH]c(-c3ccc(Cl)cc3Cl)n2)c1,23,0.6,1,40*,0.8,-2,-18
Cn1cc(C(=O)C(F)(F)F)c2ccccc21,-3,1.2,0.95,-24,1,5,x
Cc1ccc(Nc2nc(/N=C/NO)n[nH]2)cc1C,-18,2.5*,0.97,-149,1.2,3,x
Cc1ccc(C)c(NC(=S)N2CCC(NC(=O)C3CCCCC3)CC2)c1,x,1,1,0,x,0,x
Cc1ccc(S(=O)(=O)/N=C2/NC(=O)/C(=C\c3ccccc3)S2)cc1,x,1.1,0.97,-8,x,3,x
COc1cc(/C=C(\C#N)C(=O)N2CCOCC2)cc(Br)c1O,-2,1.2,0.97,-16,1,3,x
Cc1cccc(S(=O)(=O)NNC(=O)Cc2cccn2C)c1,-7,1.2,1,-15,1.1,0,x
C[n+]1ccn(CC(=O)c2ccc(Br)cc2)c1,-4,1,0.94,-2,1,6,x
O=C(Nc1ccnn1C1CCN(Cc2ccccc2)CC1)C1CCCC1,x,1.2,1.1,-18,x,-12,x
CC[n+]1c(/C=C/c2c[nH]c3ccccc23)ccc2cc(C)ccc21,30,0.64,0.69,36*,0.7,31,-86*
